Converted amounts (≈) assume the structure as drawn. The source made the active and inactive calls.

The results in this text go back to ChEMBL document CHEMBL4725360, “Optimization of Acetazolamide-Based Scaffold as Potent Inhibitors of Vancomycin-Resistant Enterococcus” (J Med Chem, 2020).

The nature of series [1]: Cytotoxicity against human Caco2 cells incubated for 2 hrs by MTS assay. In kind it is cell-based. The settings on record: Caco-2 cells. In a few lines:
(§1)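 Caco-2 cells maintained in DMEM with 10% FBS, non-essential amino acids and penicillin-streptomycin at 37 °C, 5% CO₂. Compound exposure for 2 h in serum-free medium at several concentrations; DMSO-matched controls. Viability expressed relative to DMSO controls (mean ± SD), and CC₅₀ derived.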
On the technique in general: Tetrazolium assays rely on reduction of a dye to a coloured formazan, in cell work by metabolically active cells.

Series [2] concerns Enterococcus faecium. Nature of the series: Antibacterial activity against Enterococcus faecium HM968 incubated for 18 to 20 hrs under aerobic condition by CLSI protocol based broth microdilution assay. The series is classed as functional. The settings on record: time hrs 18-20. In a few lines: (§2)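 Broth microdilution per CLSI. Strains grown aerobically overnight on trypticase soy agar at 37 °C. Inoculum set to 0.5 McFarland, diluted in trypticase soy broth to about 5 × 10⁵ CFU/mL. Agents serially diluted, plates incubated aerobically at 37 °C for 18–20 h. MIC is the lowest concentration with no visible growth. Compound stocks 10 mg/mL in DMSO.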

Series [3] has as its system Enterococcus faecium. Kind of series: Inhibition of carbonic anhydrase in Enterococcus faecium ATCC 700221 assessed as antibacterial activity incubated for 18 to 20 hrs in presence of ambient air by CLSI protocol based broth microdilution assay. The settings on record: time hrs 18-20. In a few lines: (§3)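 CLSI broth microdilution: inoculum about 5 × 10⁵ CFU/mL in trypticase soy broth with serial dilutions of agents. Paired plates incubated at 37 °C for 18–20 h, one set in ambient air ("normal"), the other under 5% CO₂. MIC is the lowest concentration completely inhibiting visible growth.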
In general terms: Broth dilution looks for growth in wells or tubes with falling amounts of substance.

The test system of series [4] is Enterococcus faecium. Nature of the series: Inhibition of carbonic anhydrase in Enterococcus faecium ATCC 700221 assessed as antibacterial activity incubated for 18 to 20 hrs in presence of 5% CO2 by CLSI protocol based broth microdilution assay. Particulars: time hrs 18-20. In a few lines:
as §3

In series [5] the test system is Enterococcus faecium. Nature of the series: Antibacterial activity against Enterococcus faecium NR-31914 incubated for 18 to 20 hrs under aerobic condition by CLSI protocol based broth microdilution assay. The series is classed as functional. Particulars: time hrs 18-20. In a few lines:
as §2

Series [6] has as its system Enterococcus faecalis. Kind of series: Antibacterial activity against Enterococcus faecalis NR-31975 incubated for 18 to 20 hrs under aerobic condition by CLSI protocol based broth microdilution assay. In kind it is functional, organism-based. Particulars: time hrs 18-20. In a few lines: as §2
The subject of series [7] is Enterococcus faecium. Kind of series: Antibacterial activity against Enterococcus faecium NR-31916 incubated for 18 to 20 hrs under aerobic condition by CLSI protocol based broth microdilution assay. The series is classed as functional. The settings on record: time hrs 18-20. In a few lines: as §2
Series [8] deals with Enterococcus faecalis. Kind of series: Antibacterial activity against Enterococcus faecalis HM-335 incubated for 18 to 20 hrs under aerobic condition by CLSI protocol based broth microdilution assay. In kind it is functional. Particulars: time hrs 18-20. In a few lines: as §2
Series [9] relates to Enterococcus faecium. Nature of the series: Antibacterial activity against Enterococcus faecium NR-31971 incubated for 18 to 20 hrs under aerobic condition by CLSI protocol based broth microdilution assay. In kind it is functional. The settings on record: time hrs 18-20. In a few lines:
as §2

Series [10] has as its system Enterococcus faecium. Kind of series: Antibacterial activity against Enterococcus faecium NR-32065 incubated for 18 to 20 hrs under aerobic condition by CLSI protocol based broth microdilution assay. In kind it is functional. Particulars: time hrs 18-20. In a few lines:
as §2

Series [11] deals with Enterococcus faecium. Kind of series: Antibacterial activity against Enterococcus faecium NR-31903 incubated for 18 to 20 hrs under aerobic condition by CLSI protocol based broth microdilution assay. The settings on record: time hrs 18-20. The series is classed as functional. In a few lines: as §2
For the next series, the system named is Caco-2. Nature of the series: Cytotoxicity against human Caco2 cells at 128 ug/ml incubated for 2 hrs by MTS assay. The series is classed as cell-based. The settings on record: caco-2, 2 h, dose 128 µg/ml. In a few lines:
as §1

In series [12] the test system is Enterococcus faecalis. Nature of the series: Antibacterial activity against Enterococcus faecalis NR-31970 incubated for 18 to 20 hrs under aerobic condition by CLSI protocol based broth microdilution assay. Particulars: time hrs 18-20. The series is classed as functional, organism-based. In a few lines: as §2
Series [13] has as its system Enterococcus faecium. Kind of series: Antibacterial activity against Enterococcus faecium NR-28978 incubated for 18 to 20 hrs under aerobic condition by CLSI protocol based broth microdilution assay. In kind it is functional. Particulars: time hrs 18-20. In a few lines:
as §2

For series [14], the system named is Enterococcus faecium. Kind of series: Antibacterial activity against Enterococcus faecium HM965 incubated for 18 to 20 hrs under aerobic condition by CLSI protocol based broth microdilution assay. The series is classed as functional. Particulars: time hrs 18-20. In a few lines:
as §2

Series [15] relates to Enterococcus faecium. Kind of series: Antibacterial activity against Enterococcus faecium NR-31972 incubated for 18 to 20 hrs under aerobic condition by CLSI protocol based broth microdilution assay. In kind it is functional. Particulars: time hrs 18-20. In a few lines: as §2
The test system of series [16] is Enterococcus faecium. Nature of the series: Antibacterial activity against Enterococcus faecium NR-32052 incubated for 18 to 20 hrs under aerobic condition by CLSI protocol based broth microdilution assay. The series is classed as functional. Particulars: time hrs 18-20. In a few lines: as §2
The test system of series [17] is Enterococcus faecalis. Nature of the series: Antibacterial activity against Enterococcus faecalis HM-334 incubated for 18 to 20 hrs under aerobic condition by CLSI protocol based broth microdilution assay. The series is classed as functional. Particulars: time hrs 18-20. In a few lines: as §2

The CC50 is the concentration at which the toxic effect on the cells reaches its halfway point. The MIC is the smallest concentration in the dilution series that meets the test's criterion for growth inhibition. A low value points to a more susceptible organism. Turning to `NS(=O)(=O)c1nnc(NC(=O)CC2CCCC2)s1`, the CC50 at 2 h in series [1] was more than 128 µg/mL. Besides, the MIC came out at 0.06 µg/mL (≈ 0.207 µM) in the series with Enterococcus faecium [2]; 0.125 µg/mL (≈ 0.43 µM) against Enterococcus faecium [5]; 0.015 µg/mL (≈ 0.0517 µM) in the series with Enterococcus faecium [7]; 0.03 µg/mL (≈ 0.103 µM) in the series with Enterococcus faecalis [8]; 0.06 µg/mL (≈ 0.207 µM) in the series with Enterococcus faecium [9]; 0.015 µg/mL (≈ 0.0517 µM) with Enterococcus faecium [10]. Besides, the MIC against Enterococcus faecium [11] turned out to be 0.125 µg/mL (≈ 0.43 µM); against Enterococcus faecium [13] it was 0.125 µg/mL (≈ 0.43 µM); in the series on Enterococcus faecium [14] it was 0.06 µg/mL (≈ 0.207 µM); against Enterococcus faecium [15], 0.03 µg/mL (≈ 0.103 µM); in the series with Enterococcus faecium [16], 0.06 µg/mL (≈ 0.207 µM); against Enterococcus faecalis [17], 0.03 µg/mL (≈ 0.103 µM). In addition, in the series with Enterococcus faecium [3], the inhibition result was “Active”. In addition, in the series with Enterococcus faecium [4], the inhibition result was “inactive”. Also, the outcome in the series with Enterococcus faecalis [6] and with Enterococcus faecalis [12] was Active. Also, in the series with Caco-2, the Activity entry is reported as “Non-Toxic”.
`CC(C)CC(=O)Nc1nnc(S(N)(=O)=O)s1` showed a CC50 at 2 h in series [1] of more than 128 µg/mL. Moreover, the MIC in the series on Enterococcus faecium [2] worked out at 0.125 µg/mL (≈ 0.473 µM); against Enterococcus faecium [5], 0.25 µg/mL (≈ 0.946 µM); in the series with Enterococcus faecium [7], 0.125 µg/mL (≈ 0.473 µM); with Enterococcus faecalis [8], 0.125 µg/mL (≈ 0.473 µM); against Enterococcus faecium [9], 0.5 µg/mL (≈ 1.89 µM); against Enterococcus faecium [10], 0.25 µg/mL (≈ 0.946 µM). The MIC with Enterococcus faecium [11] is 0.125 µg/mL (≈ 0.473 µM); in the series with Enterococcus faecium [13], 0.25 µg/mL (≈ 0.946 µM); against Enterococcus faecium [14], 0.125 µg/mL (≈ 0.473 µM); against Enterococcus faecium [15], 0.5 µg/mL (≈ 1.89 µM); against Enterococcus faecium [16] it was 0.125 µg/mL (≈ 0.473 µM); in the series on Enterococcus faecalis [17] it was 0.5 µg/mL (≈ 1.89 µM). Besides, the result in the series with Enterococcus faecalis [6] and with Enterococcus faecalis [12] was Active. In the series on Caco-2, the Activity result is “Non-Toxic”.
In [1], `CCCCCCC(=O)Nc1nnc(S(N)(=O)=O)s1` yielded a CC50 at 2 h of more than 128 µg/mL. The MIC in the series on Enterococcus faecium [2] turned out to be 0.015 µg/mL (≈ 0.0513 µM); against Enterococcus faecium [5], 0.03 µg/mL (≈ 0.103 µM); in the series with Enterococcus faecium [7], 0.06 µg/mL (≈ 0.205 µM); with Enterococcus faecalis [8] it was 0.015 µg/mL (≈ 0.0513 µM); in the series on Enterococcus faecium [9] it was 0.03 µg/mL (≈ 0.103 µM); in the series with Enterococcus faecium [10], 0.03 µg/mL (≈ 0.103 µM). The minimum inhibitory concentration (MIC) with Enterococcus faecium [11] came to 0.03 µg/mL (≈ 0.103 µM); in the series on Enterococcus faecium [13], 0.06 µg/mL (≈ 0.205 µM); against Enterococcus faecium [14], 0.015 µg/mL (≈ 0.0513 µM); against Enterococcus faecium [15], 0.03 µg/mL (≈ 0.103 µM); against Enterococcus faecium [16] it was 0.03 µg/mL (≈ 0.103 µM); in the series on Enterococcus faecalis [17] it was 0.015 µg/mL (≈ 0.0513 µM). Besides, in the series with Enterococcus faecium [3], the inhibition result was “Active”. Moreover, the inhibition entry with Enterococcus faecium [4] was “inactive”. Also, the result in the series with Enterococcus faecalis [6] and in the series with Enterococcus faecalis [12] was Active. For the same molecule, the Activity entry in the series with Caco-2 is recorded as “Non-Toxic”.
On to `NS(=O)(=O)c1nnc(NC(=O)CC2CC2)s1`, for which the CC50 at 2 h in [1] was more than 128 µg/mL. Besides, the MIC in the series with Enterococcus faecium [2] is 0.5 µg/mL (≈ 1.91 µM); with Enterococcus faecium [5] it was 0.5 µg/mL (≈ 1.91 µM); in the series on Enterococcus faecium [7] it was 0.25 µg/mL (≈ 0.953 µM); against Enterococcus faecalis [8], 0.25 µg/mL (≈ 0.953 µM); against Enterococcus faecium [9], 0.5 µg/mL (≈ 1.91 µM); against Enterococcus faecium [10], 0.25 µg/mL (≈ 0.953 µM). Moreover, the MIC against Enterococcus faecium [11] amounted to 0.25 µg/mL (≈ 0.953 µM); in the series with Enterococcus faecium [13], 1 µg/mL (≈ 3.81 µM); against Enterococcus faecium [14], 0.25 µg/mL (≈ 0.953 µM); against Enterococcus faecium [15], 0.5 µg/mL (≈ 1.91 µM); with Enterococcus faecium [16] it was 0.25 µg/mL (≈ 0.953 µM); against Enterococcus faecalis [17] it was 0.5 µg/mL (≈ 1.91 µM). The inhibition entry in the series with Enterococcus faecium [3] is “Active”. In addition, in the series on Enterococcus faecium [4], the inhibition entry was “inactive”. For the same molecule, in the series on Caco-2, the Activity result is reported as “Non-Toxic”.
In [1], `NS(=O)(=O)c1nnc(NC(=O)C2CCCC2)s1` yielded a CC50 at 2 h of more than 128 µg/mL. The MIC was 0.5 µg/mL (≈ 1.81 µM) with Enterococcus faecium [2]; 0.5 µg/mL (≈ 1.81 µM) in the series with Enterococcus faecium [5]; 0.5 µg/mL (≈ 1.81 µM) with Enterococcus faecium [7]; 0.5 µg/mL (≈ 1.81 µM) against Enterococcus faecalis [8]; 1 µg/mL (≈ 3.62 µM) with Enterococcus faecium [9]; 0.5 µg/mL (≈ 1.81 µM) in the series on Enterococcus faecium [10]. In addition, the MIC with Enterococcus faecium [11] stood at 0.5 µg/mL (≈ 1.81 µM); in the series on Enterococcus faecium [13], 0.5 µg/mL (≈ 1.81 µM); in the series on Enterococcus faecium [14], 0.25 µg/mL (≈ 0.905 µM); with Enterococcus faecium [15] it was 1 µg/mL (≈ 3.62 µM); against Enterococcus faecium [16], 0.5 µg/mL (≈ 1.81 µM); with Enterococcus faecalis [17] it was 0.5 µg/mL (≈ 1.81 µM). In the series on Enterococcus faecium [3], the inhibition entry was “Active”. Besides, the inhibition entry with Enterococcus faecium [4] was “inactive”. In addition, the result with Enterococcus faecalis [6] and in the series on Enterococcus faecalis [12] was Active. The Activity entry in the series with Caco-2 is “Non-Toxic”.
